Measurements taken from ChEMBL document CHEMBL1240400, “Comparative in vitro activities of nemonoxacin (TG-873870), a novel nonfluorinated quinolone, and other quinolones against clinical isolates” (2010).
≈ marks a conversion by molar mass, not a printed value.

Key:
Type in all cases: functional
Staphylococcus aureus [1] = assay: Antibacterial activity against methicillin susceptible Staphylococcus aureus by broth dilution method
Staphylococcus aureus [2] = assay: Antibacterial activity against ciprofloxacin susceptible and methicillin resistant Staphylococcus aureus by broth dilution method
Procedure, shortened: (§1)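 Clinical isolates tested by CLSI broth microdilution in panels holding serial twofold drug dilutions in cation-adjusted Mueller-Hinton broth. Final inoculum 5 × 10^5 CFU/ml was made from a 0.5 McFarland suspension. Plates were incubated overnight at 35°C in ambient air, and the MIC was read as the lowest concentration inhibiting growth. Quality control strains were included in each run.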

Streptococcus agalactiae = assay: Antibacterial activity against Streptococcus agalactiae by broth dilution method
Procedure, shortened: (§2)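 Streptococci were tested by CLSI broth microdilution in Mueller-Hinton broth with 3% lysed horse blood, seeded from a 0.5 McFarland suspension. Incubated overnight at 35°C in ambient air, with quality control strains in each run. MIC taken over a per-agent dilution range.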

Enterococcus faecalis [3] = assay: Antibacterial activity against vancomycin resistant Enterococcus faecalis by broth dilution method
Staphylococcus = assay: Antibacterial activity against methicillin resistant coagulase negative Staphylococcus by broth dilution method
Streptococcus viridans = assay: Antibacterial activity against Streptococcus viridans by broth dilution method; procedure, shortened: as §2
Streptococcus pneumoniae [4] = assay: Antibacterial activity against Levofloxacin susceptible Streptococcus pneumoniae by broth dilution method
Procedure, shortened: (§3)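 Streptococcus pneumoniae clinical isolates tested by CLSI broth microdilution. A 0.5 McFarland suspension was diluted into Mueller-Hinton broth with 3% lysed horse blood, then tested against serial drug dilutions. Plates were incubated overnight at 35°C in ambient air, and the MIC was read as the lowest inhibitory concentration. Quality control strains were included in each run.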

Streptococcus pyogenes = assay: Antibacterial activity against Streptococcus pyogenes by broth dilution method; procedure, shortened: as §2
Enterococcus faecium [5] = assay: Antibacterial activity against vancomycin resistant Enterococcus faecium by broth dilution method; procedure, shortened: as §1
Enterococcus faecalis [6] = assay: Antibacterial activity against Enterococcus faecalis by broth dilution method
Staphylococcus aureus [7] = assay: Antibacterial activity against ciprofloxacin and methicillin resistant Staphylococcus aureus by broth dilution method; procedure, shortened: as §1
Enterococcus faecium [8] = assay: Antibacterial activity against Enterococcus faecium by broth dilution method; procedure, shortened: as §1
[9] = test system: Staphylococcus epidermidis; assay: Antibacterial activity against methicillin resistant coagulase negative Staphylococcus epidermidis by broth dilution method
Streptococcus pneumoniae [10] = assay: Antibacterial activity against Levofloxacin resistant Streptococcus pneumoniae by broth dilution method; procedure, shortened: as §3
Proteus mirabilis = assay: Antibacterial activity against Proteus mirabilis by broth dilution method
Acinetobacter baumannii = assay: Antibacterial activity against Acinetobacter baumannii by broth dilution method
Procedure, shortened: (§4)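 Broth microdilution per CLSI in panels spanning a dilution range of each agent. Cation-adjusted Mueller-Hinton broth, final inoculum 5 × 10^5 CFU/ml from a 0.5 McFarland suspension. Incubated overnight at 35°C in ambient air, with quality control strains in each run. MIC reported; values at or below the lowest concentration tested are given as that concentration.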

Escherichia coli [11] = assay: Antibacterial activity against ciprofloxacin susceptible Escherichia coli by broth dilution method; procedure, shortened: as §4
Enterobacter cloacae = assay: Antibacterial activity against Enterobacter cloacae by broth dilution method
Klebsiella pneumoniae = assay: Antibacterial activity against Klebsiella pneumoniae by broth dilution method; procedure, shortened: as §4
Escherichia coli [12] = assay: Antibacterial activity against ciprofloxacin resistant Escherichia coli by broth dilution method; procedure, shortened: as §1
Pseudomonas aeruginosa = assay: Antibacterial activity against Pseudomonas aeruginosa by broth dilution method
Citrobacter freundii = assay: Antibacterial activity against Citrobacter freundii by broth dilution method; procedure, shortened: as §4
Haemophilus influenzae = assay: Antibacterial activity against Haemophilus influenzae by broth dilution method
Procedure, shortened: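 Broth microdilution per CLSI using Haemophilus Test Medium broth, seeded from a 0.5 McFarland suspension. Incubated overnight at 35°C in ambient air, with quality control strains in each run. MIC read against a tested dilution range; values at the low limit are given as the lowest concentration.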

## CC(=O)NC[C@H]1CN(c2ccc(N3CCOCC3)c(F)c2)C(=O)O1 [LINEZOLID]
Staphylococcus aureus [1]
  MIC50: 2 µg/mL (≈ 5.93 µM)
  MIC90: 2 µg/mL (≈ 5.93 µM)
Staphylococcus aureus [2]
  MIC50: 2 µg/mL (≈ 5.93 µM)
  MIC90: 2 µg/mL (≈ 5.93 µM)
Streptococcus agalactiae
  MIC: 1 µg/mL (≈ 2.96 µM)
  MIC50: 1 µg/mL (≈ 2.96 µM)
  MIC90: 1 µg/mL (≈ 2.96 µM)
Enterococcus faecalis [3]
  MIC50: 1 µg/mL (≈ 2.96 µM)
  MIC90: 2 µg/mL (≈ 5.93 µM)
Staphylococcus
  MIC50: 1 µg/mL (≈ 2.96 µM)
  MIC90: 2 µg/mL (≈ 5.93 µM)
Streptococcus viridans
  MIC50: 1 µg/mL (≈ 2.96 µM)
  MIC90: 2 µg/mL (≈ 5.93 µM)
Streptococcus pneumoniae [4]
  MIC50: 1 µg/mL (≈ 2.96 µM)
  MIC90: 1 µg/mL (≈ 2.96 µM)
Streptococcus pyogenes
  MIC50: 1 µg/mL (≈ 2.96 µM)
  MIC90: 1 µg/mL (≈ 2.96 µM)
Enterococcus faecium [5]
  MIC50: 2 µg/mL (≈ 5.93 µM)
  MIC90: 2 µg/mL (≈ 5.93 µM)
Enterococcus faecalis [6]
  MIC50: 1 µg/mL (≈ 2.96 µM)
  MIC90: 2 µg/mL (≈ 5.93 µM)
Staphylococcus aureus [7]
  MIC50: 2 µg/mL (≈ 5.93 µM)
  MIC90: 2 µg/mL (≈ 5.93 µM)
Enterococcus faecium [8]
  MIC50: 2 µg/mL (≈ 5.93 µM)
  MIC90: 2 µg/mL (≈ 5.93 µM)
[9]
  MIC50: 1 µg/mL (≈ 2.96 µM)
  MIC90: 2 µg/mL (≈ 5.93 µM)
Streptococcus pneumoniae [10]
  MIC50: 1 µg/mL (≈ 2.96 µM)
  MIC90: 1 µg/mL (≈ 2.96 µM)

## Cc1onc(-c2ccccc2)c1C(=O)N[C@@H]1C(=O)N2[C@@H]1SC(C)(C)[C@@H]2C(=O)O [OXACILLIN]
Staphylococcus aureus [1]
  MIC50: 0.5 µg/mL (≈ 1.25 µM)
  MIC90: 1 µg/mL (≈ 2.49 µM)
Staphylococcus aureus [2]
  MIC50: > 8 µg/mL
  MIC90: > 8 µg/mL
Staphylococcus
  MIC50: > 8 µg/mL
  MIC90: > 8 µg/mL
Staphylococcus aureus [7]
  MIC: > 8 µg/mL
  MIC50: > 8 µg/mL
  MIC90: > 8 µg/mL
[9]
  MIC50: > 8 µg/mL
  MIC90: > 8 µg/mL

## CCN1CCN(C(=O)N[C@@H](C(=O)N[C@@H]2C(=O)N3[C@@H]2SC(C)(C)[C@@H]3C(=O)O)c2ccccc2)C(=O)C1=O [PIPERACILLIN]
Proteus mirabilis
  MIC50: 32 µg/mL (≈ 61.8 µM)
  MIC90: > 128 µg/mL
Acinetobacter baumannii
  MIC50: > 128 µg/mL
  MIC90: > 128 µg/mL
Escherichia coli [11]
  MIC50: > 128 µg/mL
  MIC90: > 128 µg/mL
Enterobacter cloacae
  MIC50: > 128 µg/mL
  MIC90: > 128 µg/mL
Klebsiella pneumoniae
  MIC50: > 128 µg/mL
  MIC90: > 128 µg/mL
Escherichia coli [12]
  MIC: 2 µg/mL (≈ 3.86 µM)
  MIC90: 0.5 µg/mL (≈ 0.966 µM)
Pseudomonas aeruginosa
  MIC50: 128 µg/mL (≈ 247 µM)
  MIC90: > 128 µg/mL
Citrobacter freundii
  MIC50: 16 µg/mL (≈ 30.9 µM)
  MIC90: > 128 µg/mL

## CN(C)c1cc(NC(=O)CNC(C)(C)C)c(O)c2c1C[C@H]1C[C@H]3[C@H](N(C)C)C(O)=C(C(N)=O)C(=O)[C@@]3(O)C(O)=C1C2=O [TIGECYCLINE]
Proteus mirabilis
  MIC50: 2 µg/mL (≈ 3.41 µM)
  MIC90: 4 µg/mL (≈ 6.83 µM)
Acinetobacter baumannii
  MIC50: 1 µg/mL (≈ 1.71 µM)
  MIC90: 2 µg/mL (≈ 3.41 µM)
Staphylococcus aureus [1]
  MIC50: 0.12 µg/mL (≈ 0.205 µM)
  MIC90: 0.25 µg/mL (≈ 0.427 µM)
Staphylococcus aureus [2]
  MIC50: 0.25 µg/mL (≈ 0.427 µM)
  MIC90: 0.25 µg/mL (≈ 0.427 µM)
Escherichia coli [11]
  MIC50: 0.25 µg/mL (≈ 0.427 µM)
  MIC90: 0.5 µg/mL (≈ 0.854 µM)
Streptococcus agalactiae
  MIC: 0.03 µg/mL (≈ 0.0512 µM)
  MIC50: 0.03 µg/mL (≈ 0.0512 µM)
  MIC90: 0.06 µg/mL (≈ 0.102 µM)
Enterococcus faecalis [3]
  MIC50: 0.25 µg/mL (≈ 0.427 µM)
  MIC90: 0.25 µg/mL (≈ 0.427 µM)
Enterobacter cloacae
  MIC50: 0.5 µg/mL (≈ 0.854 µM)
  MIC90: 2 µg/mL (≈ 3.41 µM)
Haemophilus influenzae
  MIC50: 0.5 µg/mL (≈ 0.854 µM)
  MIC90: 1 µg/mL (≈ 1.71 µM)
Klebsiella pneumoniae
  MIC50: 0.5 µg/mL (≈ 0.854 µM)
  MIC90: 1 µg/mL (≈ 1.71 µM)
Staphylococcus
  MIC50: 0.25 µg/mL (≈ 0.427 µM)
  MIC90: 0.5 µg/mL (≈ 0.854 µM)
Streptococcus viridans
  MIC50: 0.06 µg/mL (≈ 0.102 µM)
  MIC90: 0.12 µg/mL (≈ 0.205 µM)
Streptococcus pneumoniae [4]
  MIC: 0.08 µg/mL (≈ 0.137 µM)
  MIC50: 0.03 µg/mL (≈ 0.0512 µM)
  MIC90: 0.06 µg/mL (≈ 0.102 µM)
Streptococcus pyogenes
  MIC50: 0.03 µg/mL (≈ 0.0512 µM)
  MIC90: 0.06 µg/mL (≈ 0.102 µM)
Enterococcus faecium [5]
  MIC50: 0.06 µg/mL (≈ 0.102 µM)
  MIC90: 0.12 µg/mL (≈ 0.205 µM)
Enterococcus faecalis [6]
  MIC50: 0.25 µg/mL (≈ 0.427 µM)
  MIC90: 0.25 µg/mL (≈ 0.427 µM)
Escherichia coli [12]
  MIC50: 0.25 µg/mL (≈ 0.427 µM)
  MIC90: > 8 µg/mL
Staphylococcus aureus [7]
  MIC50: 0.25 µg/mL (≈ 0.427 µM)
  MIC90: 0.5 µg/mL (≈ 0.854 µM)
Enterococcus faecium [8]
  MIC50: 0.06 µg/mL (≈ 0.102 µM)
  MIC90: 0.12 µg/mL (≈ 0.205 µM)
Pseudomonas aeruginosa
  MIC50: 8 µg/mL (≈ 13.7 µM)
  MIC90: > 8 µg/mL
[9]
  MIC50: 0.25 µg/mL (≈ 0.427 µM)
  MIC90: 0.5 µg/mL (≈ 0.854 µM)
Citrobacter freundii
  MIC: 0.25 µg/mL (≈ 0.427 µM)
  MIC50: 0.25 µg/mL (≈ 0.427 µM)
  MIC90: 0.5 µg/mL (≈ 0.854 µM)
Streptococcus pneumoniae [10]
  MIC50: 0.06 µg/mL (≈ 0.102 µM)
  MIC90: 0.06 µg/mL (≈ 0.102 µM)

## CN[C@H](CC(C)C)C(=O)N[C@H]1C(=O)N[C@@H](CC(N)=O)C(=O)N[C@H]2C(=O)N[C@H]3C(=O)N[C@H](C(=O)N[C@H](C(=O)O)c4cc(O)cc(O)c4-c4cc3ccc4O)[C@H](O)c3ccc(c(Cl)c3)Oc3cc2cc(c3O[C@@H]2O[C@H](CO)[C@@H](O)[C@H](O)[C@H]2O[C@H]2C[C@](C)(N)[C@H](O)[C@H](C)O2)Oc2ccc(cc2Cl)[C@H]1O [VANCOMYCIN]
Staphylococcus aureus [1]
  MIC50: 1 µg/mL (≈ 0.69 µM)
  MIC90: 1 µg/mL (≈ 0.69 µM)
Staphylococcus aureus [2]
  MIC50: 1 µg/mL (≈ 0.69 µM)
  MIC90: 1 µg/mL (≈ 0.69 µM)
Streptococcus agalactiae
  MIC: 0.5 µg/mL (≈ 0.345 µM)
  MIC50: 0.5 µg/mL (≈ 0.345 µM)
  MIC90: 1 µg/mL (≈ 0.69 µM)
Enterococcus faecalis [3]
  MIC50: 2 µg/mL (≈ 1.38 µM)
  MIC90: > 16 µg/mL
Staphylococcus
  MIC50: 2 µg/mL (≈ 1.38 µM)
  MIC90: 2 µg/mL (≈ 1.38 µM)
Streptococcus viridans
  MIC: 0.5 µg/mL (≈ 0.345 µM)
  MIC50: 0.5 µg/mL (≈ 0.345 µM)
  MIC90: 1 µg/mL (≈ 0.69 µM)
Streptococcus pneumoniae [4]
  MIC50: 0.5 µg/mL (≈ 0.345 µM)
  MIC90: 0.5 µg/mL (≈ 0.345 µM)
Streptococcus pyogenes
  MIC50: 0.5 µg/mL (≈ 0.345 µM)
  MIC90: 0.5 µg/mL (≈ 0.345 µM)
Enterococcus faecium [5]
  MIC50: 8 µg/mL (≈ 5.52 µM)
  MIC90: > 16 µg/mL
Enterococcus faecalis [6]
  MIC50: 2 µg/mL (≈ 1.38 µM)
  MIC90: > 16 µg/mL
Staphylococcus aureus [7]
  MIC50: 2 µg/mL (≈ 1.38 µM)
  MIC90: 2 µg/mL (≈ 1.38 µM)
Enterococcus faecium [8]
  MIC50: 8 µg/mL (≈ 5.52 µM)
  MIC90: > 16 µg/mL
[9]
  MIC50: 2 µg/mL (≈ 1.38 µM)
  MIC90: 2 µg/mL (≈ 1.38 µM)
Streptococcus pneumoniae [10]
  MIC50: 0.5 µg/mL (≈ 0.345 µM)
  MIC90: 0.5 µg/mL (≈ 0.345 µM)
